Measurements: ChEMBL document CHEMBL2034972, “Synthesis, biological evaluation, and structure-activity relationships of N-benzoyl-2-hydroxybenzamides as agents active against P. falciparum (K1 strain), Trypanosomes, and Leishmania” (J Med Chem, 2012)
In brackets after ≈: the same amount, converted by molar mass.

How the values were obtained:
[1] = target: Voltage-gated inwardly rectifying potassium channel KCNH2 (Homo sapiens, UniProt Q12809); test: Inhibition of human Erg at 300 uM
[2] = system: Plasmodium falciparum; test: Antimalarial activity against chloroquine and pyrimethamine-resistant Plasmodium falciparum […] assessed as [3H]-hypoxanthine incorporation after 48 hrs by liquid scintillation counting; type: functional, organism-based
Procedure, shortened: (§1)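 In vitro screens of parasites and host cells: T. b. rhodesiense STIB900 trypomastigotes, T. cruzi Tulahuen C4 intracellular amastigotes, L. donovani MHOM-ET-67/L82 axenic amastigotes, P. falciparum K1 erythrocytic stage, and L6 rat skeletal myoblasts […] for toxicity. […] Values are means of two independent determinations.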

[3] = Aqueous solubility of the compound in phosphate based buffer at pH 4; type: physicochemical
[4] = target: CYP3A4 (Homo sapiens, UniProt P08684); test: Inhibition of CYP3A4 at 10 uM; type: ADME
CYP3A4, sequence (P08684 whole entry): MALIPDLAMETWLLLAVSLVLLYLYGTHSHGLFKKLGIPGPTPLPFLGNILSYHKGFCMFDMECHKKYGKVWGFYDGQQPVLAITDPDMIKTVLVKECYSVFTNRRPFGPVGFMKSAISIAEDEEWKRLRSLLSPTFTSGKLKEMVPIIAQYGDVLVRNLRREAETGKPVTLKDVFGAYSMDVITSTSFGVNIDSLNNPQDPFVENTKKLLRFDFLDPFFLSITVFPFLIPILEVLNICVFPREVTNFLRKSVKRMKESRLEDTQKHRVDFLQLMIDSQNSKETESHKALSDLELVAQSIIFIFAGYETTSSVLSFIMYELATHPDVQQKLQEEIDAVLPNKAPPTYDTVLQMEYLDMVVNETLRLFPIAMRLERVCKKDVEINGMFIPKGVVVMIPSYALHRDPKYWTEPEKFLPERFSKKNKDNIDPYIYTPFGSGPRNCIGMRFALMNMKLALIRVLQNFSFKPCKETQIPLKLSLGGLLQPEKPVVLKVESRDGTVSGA

[5] = Metabolic stability of the compound in human liver microsomes assessed as compound remaining after 60 mins; type: ADME, Microsome; conditions: read-out: Stability
[6] = system: Leishmania donovani; test: Antileishmanial activity against axenic amastigote stage of Leishmania donovani […] after 72 hrs by alamar blue assay; type: functional, organism-based; conditions: MHOM/ET/67/L82, L6, 72 h
Procedure, shortened: (§2)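 In vitro screens of parasites and host cells: T. b. rhodesiense STIB900 trypomastigotes, T. cruzi Tulahuen C4 intracellular amastigotes, L. donovani MHOM-ET-67/L82 axenic amastigotes, P. falciparum K1 erythrocytic stage, and L6 rat skeletal myoblasts […] for toxicity. Values are means of two independent determinations.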

[7] = Metabolic stability of the compound in human liver microsomes assessed as compound remaining after 60 mins in presence of NADPH; type: ADME, Microsome; conditions: read-out: Stability
[8] = Intrinsic clearance in human liver microsomes assessed per mg of protein; type: ADME, Microsome; conditions: read-out: CLH
[9] = Aqueous solubility of the compound in phosphate based buffer at pH 7.4; type: physicochemical
[10] = target: CYP2C9 (Homo sapiens, UniProt P11712); test: Inhibition of CYP2C9 at 10 uM; type: ADME
CYP2C9, sequence (P11712 whole entry): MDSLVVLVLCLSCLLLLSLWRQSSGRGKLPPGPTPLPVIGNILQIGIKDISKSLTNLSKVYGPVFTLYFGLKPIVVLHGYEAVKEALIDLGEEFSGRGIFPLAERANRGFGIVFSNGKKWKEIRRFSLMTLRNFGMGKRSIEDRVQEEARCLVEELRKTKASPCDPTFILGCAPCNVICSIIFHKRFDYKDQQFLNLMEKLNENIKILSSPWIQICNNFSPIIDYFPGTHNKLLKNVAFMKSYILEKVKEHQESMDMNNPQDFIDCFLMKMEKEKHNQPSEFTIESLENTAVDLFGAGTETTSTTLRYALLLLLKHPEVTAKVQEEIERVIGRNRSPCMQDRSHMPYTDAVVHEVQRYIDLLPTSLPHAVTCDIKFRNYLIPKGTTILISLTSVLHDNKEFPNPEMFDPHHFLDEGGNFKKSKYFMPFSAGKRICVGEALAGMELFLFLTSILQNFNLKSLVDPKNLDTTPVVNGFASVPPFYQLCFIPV

[11] = system: Trypanosoma cruzi; test: Antitrypanosomal activity against intracellular amastigote stage of Trypanosoma cruzi Tulahuen C2C4 infected in rat L6 cells after 96 hrs by spectrophotometric analysis; type: functional, organism-based; conditions: Tulahuen C2C4, L6, 96 h; procedure, shortened: as §2
[12] = Plasma protein binding in human; type: ADME, cell-free; conditions: read-out: PPB (converted)
[13] = system: Trypanosoma brucei rhodesiense; test: Antitrypanosomal activity against trypomastigotes of Trypanosoma brucei rhodesiense […] after 72 hrs by alamar blue assay; type: functional, organism-based; conditions: STIB 900, L6, 72 h; procedure, shortened: as §1
[14] = target: CYP2D6 (Homo sapiens, UniProt P10635); test: Inhibition of CYP2D6 at 10 uM; type: ADME
CYP2D6, sequence (P10635 whole entry): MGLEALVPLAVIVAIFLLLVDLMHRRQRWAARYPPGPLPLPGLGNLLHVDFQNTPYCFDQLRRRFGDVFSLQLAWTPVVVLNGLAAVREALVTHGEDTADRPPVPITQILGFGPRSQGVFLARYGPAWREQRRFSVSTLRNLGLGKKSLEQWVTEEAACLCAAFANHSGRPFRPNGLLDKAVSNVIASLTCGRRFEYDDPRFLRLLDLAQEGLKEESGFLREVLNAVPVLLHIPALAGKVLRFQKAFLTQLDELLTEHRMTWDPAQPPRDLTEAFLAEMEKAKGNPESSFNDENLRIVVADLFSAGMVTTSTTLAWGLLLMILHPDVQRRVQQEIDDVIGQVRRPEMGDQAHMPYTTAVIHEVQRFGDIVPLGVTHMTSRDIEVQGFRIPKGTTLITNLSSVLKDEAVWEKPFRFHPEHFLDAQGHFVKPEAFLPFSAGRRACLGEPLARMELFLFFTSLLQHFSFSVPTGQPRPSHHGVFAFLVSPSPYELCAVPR

[15] = system: L6; test: Cytotoxicity against rat L6 cells after 72 hrs by alamar blue assay; type: cell-based; conditions: L6, 72 h; procedure, shortened: as §1
[16] = Selectivity index, ratio of IC50 for rat L6 cells to IC50 for intracellular amastigote stage of Trypanosoma cruzi Tulahuen C2C4; type: toxicity, cell-based; conditions: read-out: Ratio IC50
Procedure, shortened: (§3)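 Selectivity index is calculated as the L6 myoblast IC50 divided by the IC50 against the respective parasite. Both IC50s are in µg/mL and are means of two independent determinations.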

[17] = Selectivity index, ratio of IC50 for rat L6 cells to IC50 for axenic amastigote stage of Leishmania donovani MHOM/ET/67/L82; type: toxicity, cell-based; conditions: read-out: Ratio IC50; procedure, shortened: as §3
[18] = Selectivity index, ratio of IC50 for rat L6 cells to IC50 for trypomastigotes of Trypanosoma brucei rhodesiense STIB 900; type: toxicity, cell-based; conditions: read-out: Ratio IC50; procedure, shortened: as §3
[19] = Selectivity index, ratio of IC50 for rat L6 cells to IC50 for chloroquine and pyrimethamine-resistant Plasmodium falciparum K1; type: toxicity, cell-based; conditions: read-out: Ratio IC50; procedure, shortened: as §3

Voltage-gated inwardly rectifying potassium channel KCNH2, sequence (Q12809 whole entry): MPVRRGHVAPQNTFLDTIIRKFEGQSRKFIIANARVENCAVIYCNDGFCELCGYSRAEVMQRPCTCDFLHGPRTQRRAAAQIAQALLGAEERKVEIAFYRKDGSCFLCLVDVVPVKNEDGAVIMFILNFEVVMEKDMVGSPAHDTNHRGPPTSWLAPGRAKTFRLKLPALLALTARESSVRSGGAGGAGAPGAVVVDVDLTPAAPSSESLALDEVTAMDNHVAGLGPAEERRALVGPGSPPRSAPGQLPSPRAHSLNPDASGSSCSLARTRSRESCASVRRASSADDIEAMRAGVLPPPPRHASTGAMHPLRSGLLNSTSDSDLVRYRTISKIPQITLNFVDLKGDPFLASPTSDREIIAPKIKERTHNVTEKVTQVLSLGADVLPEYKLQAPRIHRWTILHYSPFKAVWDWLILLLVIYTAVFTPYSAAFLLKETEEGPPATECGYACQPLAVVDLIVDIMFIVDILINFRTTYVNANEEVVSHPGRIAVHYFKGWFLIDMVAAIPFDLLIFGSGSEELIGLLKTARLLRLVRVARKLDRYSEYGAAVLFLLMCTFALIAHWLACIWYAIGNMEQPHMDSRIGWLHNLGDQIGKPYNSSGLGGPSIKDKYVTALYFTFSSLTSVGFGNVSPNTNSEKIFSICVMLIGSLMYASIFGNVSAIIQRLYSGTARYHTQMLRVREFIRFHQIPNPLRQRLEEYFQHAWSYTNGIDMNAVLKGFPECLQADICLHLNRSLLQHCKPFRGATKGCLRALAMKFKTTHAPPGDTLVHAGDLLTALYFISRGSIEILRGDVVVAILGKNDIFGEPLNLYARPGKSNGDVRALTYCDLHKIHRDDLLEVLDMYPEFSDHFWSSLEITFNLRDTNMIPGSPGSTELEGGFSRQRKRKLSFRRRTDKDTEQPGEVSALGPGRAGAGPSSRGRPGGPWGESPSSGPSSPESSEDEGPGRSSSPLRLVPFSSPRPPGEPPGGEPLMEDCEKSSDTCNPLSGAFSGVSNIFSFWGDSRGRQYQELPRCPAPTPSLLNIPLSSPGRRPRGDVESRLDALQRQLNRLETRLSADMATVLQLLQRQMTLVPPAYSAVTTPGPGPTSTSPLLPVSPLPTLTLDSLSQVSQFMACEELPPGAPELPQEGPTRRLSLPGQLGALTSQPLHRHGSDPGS

| Structure (SMILES) | inhibition (INH) [1] | IC50 [2] [µg/mL] | solubility [3] [µM] | inhibition at 10 µM [4] [%] | remaining at 1 h [5] [%] | IC50 [6] [µg/mL] | remaining at 1 h [7] [%] | microsomal CLint [8] [µL/min/mg] | solubility [9] [µM] | inhibition at 10 µM [10] [%] | IC50 [11] [µg/mL] | fraction unbound [12] | IC50 [13] [µg/mL] | inhibition at 10 µM [14] [%] | IC50 [15] [µg/mL] | selectivity ratio [16] | selectivity ratio [17] | selectivity ratio [18] | selectivity ratio [19] |
| --- | --- | --- | --- | --- | --- | --- | --- | --- | --- | --- | --- | --- | --- | --- | --- | --- | --- | --- | --- |
| CCc1ccc(C(=O)NC(=O)c2ccccc2O)cc1 | Not Active | 5.6 (≈ 20.8 µM) | 2.76 (≈ 0.743 µg/mL) | 71 | 53 | 7.4 (≈ 27.5 µM) | 0.5 | 282 | 50.8 (≈ 13.7 µg/mL) | 71 | 4.8 (≈ 17.8 µM) | 0.001 | 81 (≈ 301 µM) | 71 | 70 (≈ 260 µM) | – | – | – | – |
| OC(Cn1cncn1)(Cn1cncn1)c1ccc(F)cc1F [FLUCONAZOLE] | – | – | – | – | – | – | – | – | – | – | – | 0.763 | – | – | – | – | – | – | – |
| Cc1ccc(C(=O)NC(=O)c2ccccc2O)cc1 | – | 1.4 (≈ 5.48 µM) | – | – | – | 3.2 (≈ 12.5 µM) | – | – | – | – | 38 (≈ 149 µM) | – | > 100 | – | 46 (≈ 180 µM) | 1.2 | 14 | < 0.46 | 33 |
| CCc1ccc(C(=O)n2c(=O)oc3ccccc3c2=O)cc1 | – | 6.9 (≈ 23.4 µM) | – | – | – | 1.9 (≈ 6.43 µM) | – | – | – | – | 8.8 (≈ 29.8 µM) | – | 83 (≈ 281 µM) | – | 26 (≈ 88 µM) | 3 | 13 | 0.31 | 3.7 |
| O=C(NC(=O)c1ccccc1O)c1ccc2c(c1)OCO2 | – | 4.2 (≈ 14.7 µM) | – | – | – | > 50 | – | – | – | – | 27 (≈ 94.7 µM) | – | > 50 | – | 24 (≈ 84.1 µM) | 0.86 | < 0.47 | < 0.47 | 5.6 |
| CCc1ccc(C(=O)NNC(=O)c2ccccc2O)cc1 | – | 27 (≈ 95 µM) | – | – | – | 6.2 (≈ 21.8 µM) | – | – | – | – | 2.2 (≈ 7.74 µM) | – | 17 (≈ 59.8 µM) | – | 4.8 (≈ 16.9 µM) | 2.2 | 0.77 | 0.28 | 0.18 |
| Nc1ccc(C(=O)NC(=O)c2ccccc2O)cc1 | – | 3.9 (≈ 15.2 µM) | – | – | – | 7.8 (≈ 30.4 µM) | – | – | – | – | 40 (≈ 156 µM) | – | 46 (≈ 180 µM) | – | 39 (≈ 152 µM) | 0.98 | 5 | 0.84 | 10 |
| CCc1ccc(NC(=O)NC(=O)c2ccccc2O)cc1 | – | 26 (≈ 91.4 µM) | – | – | – | 100 (≈ 352 µM) | – | – | – | – | 74 (≈ 260 µM) | – | 36 (≈ 127 µM) | – | 70 (≈ 246 µM) | 0.95 | 0.7 | 2 | 2.8 |
| COc1ccc2cc(C(=O)NC(=O)c3ccccc3O)ccc2c1 | – | 0.98 (≈ 3.05 µM) | – | – | – | 1.4 (≈ 4.36 µM) | – | – | – | – | 5.1 (≈ 15.9 µM) | – | 42 (≈ 131 µM) | – | 56 (≈ 174 µM) | 11 | 40 | 1.3 | 57 |
| CCc1ccc(C(=O)N(C)C(=O)c2ccccc2O)cc1 | – | 28 (≈ 98.8 µM) | – | – | – | 9.1 (≈ 32.1 µM) | – | – | – | – | 29 (≈ 102 µM) | – | > 100 | – | 9.4 (≈ 33.2 µM) | 0.33 | 1 | < 0.094 | 0.33 |
